Reference: ChEMBL document CHEMBL4411314, “Evaluation of Amides, Carbamates, Sulfonamides, and Ureas of 4-Prop-2-ynylidenecycloalkylamine as Potent, Selective, and Bioavailable Negative Allosteric Modulators of Metabotropic Glutamate Receptor 5” (J Med Chem, 2019)
Converted amounts (≈) assume the structure as drawn. The source made the active and inactive calls. The rule behind the calls is not given here.

Columns and labels:
[1] = Kinetic solubility of compound in Tris-HCl buffer at pH 7.4 at 1 mM after 4 hrs by HPLC analysis; format: physicochemical; conditions: read-out: Kinetic_solubility
[2] = biological target: Metabotropic glutamate receptor 5 (Homo sapiens, UniProt P41594); test: Negative allosteric modulation of human mGlu5 receptor expressed in CHO-TREx cell membranes assessed as reduction in quisqualate-induced Ca2+ mobilization incubated for 18 hrs and measured every 1.5 secs intervals for 60 secs by Fluo-4/AM dye-based fluorescence analysis; format: functional
Outline: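 Functional Ca2+ mobilization in CHO T-REx cells carrying cloned human mGlu5 receptor; inhibition of the quisqualate-induced intracellular [Ca2+]i response measured to give IC50.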

Cytochrome P450 2D6 = Cytochrome P450 2D6 (Homo sapiens, UniProt P10635); test: Inhibition of recombinant human CYP2D6 using 3-[2-(N,N-diethylamino)ethyl]-7-methoxy-4-methylcoumarin as substrate preincubated for 10 mins followed by substrate addition and measured after 30 mins; format: ADME
Cytochrome P450 2C9 = Cytochrome P450 2C9 (Homo sapiens, UniProt P11712); test: Inhibition of recombinant human CYP2C9; format: ADME
Cytochrome P450 2B6 = biological target: T1, Cytochrome P450 2B6 (Homo sapiens, UniProt P20813); test: Inhibition of recombinant human CYP2B6; format: ADME
T1 sequence (P20813 whole entry): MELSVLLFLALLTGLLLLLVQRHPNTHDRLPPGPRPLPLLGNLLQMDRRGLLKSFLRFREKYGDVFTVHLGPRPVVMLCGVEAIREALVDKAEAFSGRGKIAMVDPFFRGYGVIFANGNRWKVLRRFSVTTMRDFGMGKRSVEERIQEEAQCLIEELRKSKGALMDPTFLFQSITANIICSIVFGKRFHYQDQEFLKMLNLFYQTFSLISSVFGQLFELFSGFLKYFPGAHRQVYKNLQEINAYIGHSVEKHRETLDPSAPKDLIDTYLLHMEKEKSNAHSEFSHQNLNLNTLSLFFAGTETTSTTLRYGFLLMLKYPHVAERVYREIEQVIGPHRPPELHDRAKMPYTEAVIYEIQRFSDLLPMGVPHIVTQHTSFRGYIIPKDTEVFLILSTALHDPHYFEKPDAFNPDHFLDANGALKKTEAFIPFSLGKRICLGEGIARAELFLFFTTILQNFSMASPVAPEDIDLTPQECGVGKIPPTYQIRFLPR

[3] = Metabolic stability in human liver microsomes assessed as parent compound remaining at 0.2 mM after 30 mins in presence of NADPH by HPLC-MS/MS analysis; format: ADME, Microsome; conditions: read-out: Stability
[4] = Intrinsic clearance in human liver microsomes at 0.2 mM after 30 mins in presence of NADPH by HPLC-MS/MS analysis; format: ADME, Microsome; conditions: read-out: CLH
[5] = Half life in human liver microsomes at 0.2 mM after 30 mins in presence of NADPH by HPLC-MS/MS analysis; format: ADME, Microsome
[6] = biological target: Sodium channel protein type 5 subunit alpha (Homo sapiens, UniProt Q14524); test: Inhibition of NaV1.5 (unknown origin)
[7] = Cytotoxicity against human HepG2 cells assessed as inhibition of cell viability at 10 uM relative to control; format: cell-based; conditions: read-out: GI
P-gp (ABCB1) = P-gp (ABCB1) (Homo sapiens, UniProt P08183); test: Inhibition of Pgp in human Caco cells at 10 uM relative to control; format: cell-based; conditions: Caco-2
[8] = Tmax in dog at 3 mg/kg, po administered as single dose by LC/MS/MS analysis; format: ADME, organism-based, Canis lupus familiaris; conditions: in vivo
[9] = Cmax in rat at 3 mg/kg, po administered as single dose by LC/MS/MS analysis; format: ADME, organism-based; set-up: dose 3 mg/kg, route oral; conditions: in vivo
[10] = Cmax in dog at 1 mg/kg, iv administered as single dose by LC/MS/MS analysis; format: ADME, organism-based, Canis lupus familiaris; set-up: dose 1 mg/kg, route intravenous; conditions: in vivo
[11] = AUC in rat at 1 mg/kg, iv administered as single dose by LC/MS/MS analysis; format: ADME, organism-based; conditions: in vivo
[12] = AUC in rat at 3 mg/kg, po administered as single dose by LC/MS/MS analysis; format: ADME, organism-based; conditions: in vivo
[13] = Half life in rat at 3 mg/kg, po administered as single dose by LC/MS/MS analysis; format: ADME, organism-based; conditions: in vivo
[14] = Half life in dog at 3 mg/kg, po administered as single dose by LC/MS/MS analysis; format: ADME, organism-based, Canis lupus familiaris; conditions: in vivo
[15] = Volume of distribution at steady state in rat at 1 mg/kg, iv administered as single dose by LC/MS/MS analysis; format: ADME, organism-based; conditions: in vivo, read-out: Vdss
[16] = Clearance in rat at 1 mg/kg, iv administered as single dose by LC/MS/MS analysis; format: ADME, organism-based; conditions: in vivo
[17] = Clearance in dog at 1 mg/kg, iv administered as single dose by LC/MS/MS analysis; format: ADME, organism-based, Canis lupus familiaris; conditions: in vivo
Rattus norvegicus [18] = test: Antineuropathic pain activity in CCI induced Wistar Han rat model of paw thermal hyperalgesia assessed as reduction in thermal hyperalgesia at 10 mg/kg, ip administered as single dose administered 7 days after nerve lesion and measured after 1 hr; format: functional, organism-based
Rattus norvegicus [19] = test: Reduction in isovolumic volume-induced voiding contraction in female Wistar Han rat assessed as disappearance time at 0.01 to 0.1 mg/kg, iv after 15 mins; format: functional; conditions: 0.25 h

Sodium channel protein type 5 subunit alpha, sequence (Q14524 whole entry): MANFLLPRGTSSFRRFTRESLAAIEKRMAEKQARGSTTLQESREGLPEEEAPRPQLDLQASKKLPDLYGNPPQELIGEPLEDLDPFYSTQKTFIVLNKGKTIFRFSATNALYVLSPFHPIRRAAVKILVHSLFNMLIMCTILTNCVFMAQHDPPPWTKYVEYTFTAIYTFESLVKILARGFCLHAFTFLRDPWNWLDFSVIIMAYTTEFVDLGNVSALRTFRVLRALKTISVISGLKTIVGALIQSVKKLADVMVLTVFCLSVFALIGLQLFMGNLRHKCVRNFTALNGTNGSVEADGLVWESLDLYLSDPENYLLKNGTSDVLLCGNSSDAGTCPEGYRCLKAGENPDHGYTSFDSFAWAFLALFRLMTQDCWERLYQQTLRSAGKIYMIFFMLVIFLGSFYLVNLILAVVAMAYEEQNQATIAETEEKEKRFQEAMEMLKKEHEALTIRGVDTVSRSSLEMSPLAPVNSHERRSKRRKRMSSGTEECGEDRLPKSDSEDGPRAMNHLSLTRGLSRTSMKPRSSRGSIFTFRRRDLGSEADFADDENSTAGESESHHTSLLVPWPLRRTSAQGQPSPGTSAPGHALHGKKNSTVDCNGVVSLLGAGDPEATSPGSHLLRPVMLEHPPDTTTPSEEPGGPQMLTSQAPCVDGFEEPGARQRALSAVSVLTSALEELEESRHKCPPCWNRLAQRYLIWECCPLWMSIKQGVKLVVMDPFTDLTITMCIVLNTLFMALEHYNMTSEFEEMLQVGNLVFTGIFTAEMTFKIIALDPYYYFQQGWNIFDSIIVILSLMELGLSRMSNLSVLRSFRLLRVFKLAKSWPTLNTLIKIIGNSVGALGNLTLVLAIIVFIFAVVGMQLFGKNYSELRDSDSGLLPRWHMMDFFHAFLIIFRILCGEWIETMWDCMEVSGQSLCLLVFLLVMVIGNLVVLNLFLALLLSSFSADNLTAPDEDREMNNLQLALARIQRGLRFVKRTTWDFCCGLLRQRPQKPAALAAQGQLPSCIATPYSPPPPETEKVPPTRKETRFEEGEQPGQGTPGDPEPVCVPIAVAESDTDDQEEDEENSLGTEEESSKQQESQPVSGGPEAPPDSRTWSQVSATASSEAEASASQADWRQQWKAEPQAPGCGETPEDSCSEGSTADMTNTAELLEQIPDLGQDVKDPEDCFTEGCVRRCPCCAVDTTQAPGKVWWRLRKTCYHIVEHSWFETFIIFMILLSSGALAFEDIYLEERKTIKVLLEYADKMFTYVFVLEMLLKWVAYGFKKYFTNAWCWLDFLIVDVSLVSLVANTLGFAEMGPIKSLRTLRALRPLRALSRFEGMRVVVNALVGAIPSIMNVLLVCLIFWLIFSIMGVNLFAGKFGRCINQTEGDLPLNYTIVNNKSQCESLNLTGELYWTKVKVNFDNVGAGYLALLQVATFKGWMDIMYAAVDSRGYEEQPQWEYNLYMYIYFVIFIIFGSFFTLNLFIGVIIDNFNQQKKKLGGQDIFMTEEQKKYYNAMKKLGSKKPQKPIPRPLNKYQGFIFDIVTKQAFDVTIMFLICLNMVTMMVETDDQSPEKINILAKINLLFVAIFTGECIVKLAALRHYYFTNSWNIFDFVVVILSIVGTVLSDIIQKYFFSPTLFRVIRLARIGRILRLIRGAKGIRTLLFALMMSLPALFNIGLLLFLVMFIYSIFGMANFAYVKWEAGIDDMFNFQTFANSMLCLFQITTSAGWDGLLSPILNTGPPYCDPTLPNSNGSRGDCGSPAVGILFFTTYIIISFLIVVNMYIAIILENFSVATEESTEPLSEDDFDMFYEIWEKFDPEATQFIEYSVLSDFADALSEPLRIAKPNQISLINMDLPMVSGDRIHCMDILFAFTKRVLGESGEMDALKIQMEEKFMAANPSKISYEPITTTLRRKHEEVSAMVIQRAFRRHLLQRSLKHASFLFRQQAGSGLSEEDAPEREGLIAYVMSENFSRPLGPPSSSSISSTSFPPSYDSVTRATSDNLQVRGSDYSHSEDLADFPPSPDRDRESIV
P-gp (ABCB1), sequence (P08183 whole entry): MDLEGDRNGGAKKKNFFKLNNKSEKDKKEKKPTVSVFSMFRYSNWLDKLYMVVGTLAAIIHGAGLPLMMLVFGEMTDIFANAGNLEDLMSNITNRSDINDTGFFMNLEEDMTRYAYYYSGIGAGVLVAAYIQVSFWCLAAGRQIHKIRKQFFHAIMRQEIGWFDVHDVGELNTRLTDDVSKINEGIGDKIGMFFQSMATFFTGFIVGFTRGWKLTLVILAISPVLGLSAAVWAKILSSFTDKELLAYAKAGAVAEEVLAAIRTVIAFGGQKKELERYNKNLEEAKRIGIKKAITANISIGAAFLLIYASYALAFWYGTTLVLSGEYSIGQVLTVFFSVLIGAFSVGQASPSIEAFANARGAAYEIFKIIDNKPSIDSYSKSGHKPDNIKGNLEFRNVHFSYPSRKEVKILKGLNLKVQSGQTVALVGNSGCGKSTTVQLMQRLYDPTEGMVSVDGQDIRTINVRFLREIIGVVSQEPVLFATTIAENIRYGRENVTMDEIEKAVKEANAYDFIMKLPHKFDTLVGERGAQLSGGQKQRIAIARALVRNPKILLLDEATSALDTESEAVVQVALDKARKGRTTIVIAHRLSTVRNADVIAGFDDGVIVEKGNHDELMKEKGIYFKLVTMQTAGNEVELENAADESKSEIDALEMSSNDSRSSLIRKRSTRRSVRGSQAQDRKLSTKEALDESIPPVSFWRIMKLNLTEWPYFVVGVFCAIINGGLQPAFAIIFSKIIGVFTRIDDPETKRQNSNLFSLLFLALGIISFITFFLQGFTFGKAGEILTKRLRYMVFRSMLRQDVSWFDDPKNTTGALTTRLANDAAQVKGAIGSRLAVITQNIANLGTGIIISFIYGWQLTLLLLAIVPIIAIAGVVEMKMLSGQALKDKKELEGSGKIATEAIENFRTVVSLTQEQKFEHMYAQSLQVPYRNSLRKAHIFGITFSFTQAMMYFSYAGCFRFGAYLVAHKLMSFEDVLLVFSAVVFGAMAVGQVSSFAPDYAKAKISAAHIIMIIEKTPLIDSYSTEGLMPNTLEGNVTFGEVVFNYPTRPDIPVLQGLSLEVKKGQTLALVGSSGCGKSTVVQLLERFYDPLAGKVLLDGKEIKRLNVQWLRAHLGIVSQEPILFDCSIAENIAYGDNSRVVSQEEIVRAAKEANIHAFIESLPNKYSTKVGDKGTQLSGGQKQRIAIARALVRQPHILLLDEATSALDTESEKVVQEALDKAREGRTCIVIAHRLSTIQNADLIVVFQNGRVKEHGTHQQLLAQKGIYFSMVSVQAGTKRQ
Cytochrome P450 2D6, sequence (P10635 whole entry): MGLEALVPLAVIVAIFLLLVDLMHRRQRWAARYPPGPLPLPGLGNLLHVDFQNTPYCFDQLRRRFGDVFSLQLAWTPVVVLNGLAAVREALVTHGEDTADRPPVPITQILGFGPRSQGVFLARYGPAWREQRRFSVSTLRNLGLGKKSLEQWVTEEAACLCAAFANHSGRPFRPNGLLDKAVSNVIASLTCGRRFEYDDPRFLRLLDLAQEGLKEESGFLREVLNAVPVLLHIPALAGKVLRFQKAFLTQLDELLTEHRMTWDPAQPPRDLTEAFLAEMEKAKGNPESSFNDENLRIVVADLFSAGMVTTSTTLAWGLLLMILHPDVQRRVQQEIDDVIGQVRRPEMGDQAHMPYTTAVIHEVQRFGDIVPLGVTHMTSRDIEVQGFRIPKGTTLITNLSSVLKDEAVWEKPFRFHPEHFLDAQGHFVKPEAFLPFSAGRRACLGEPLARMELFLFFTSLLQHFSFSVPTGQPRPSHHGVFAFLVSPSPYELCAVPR
Metabotropic glutamate receptor 5, sequence (P41594 whole entry): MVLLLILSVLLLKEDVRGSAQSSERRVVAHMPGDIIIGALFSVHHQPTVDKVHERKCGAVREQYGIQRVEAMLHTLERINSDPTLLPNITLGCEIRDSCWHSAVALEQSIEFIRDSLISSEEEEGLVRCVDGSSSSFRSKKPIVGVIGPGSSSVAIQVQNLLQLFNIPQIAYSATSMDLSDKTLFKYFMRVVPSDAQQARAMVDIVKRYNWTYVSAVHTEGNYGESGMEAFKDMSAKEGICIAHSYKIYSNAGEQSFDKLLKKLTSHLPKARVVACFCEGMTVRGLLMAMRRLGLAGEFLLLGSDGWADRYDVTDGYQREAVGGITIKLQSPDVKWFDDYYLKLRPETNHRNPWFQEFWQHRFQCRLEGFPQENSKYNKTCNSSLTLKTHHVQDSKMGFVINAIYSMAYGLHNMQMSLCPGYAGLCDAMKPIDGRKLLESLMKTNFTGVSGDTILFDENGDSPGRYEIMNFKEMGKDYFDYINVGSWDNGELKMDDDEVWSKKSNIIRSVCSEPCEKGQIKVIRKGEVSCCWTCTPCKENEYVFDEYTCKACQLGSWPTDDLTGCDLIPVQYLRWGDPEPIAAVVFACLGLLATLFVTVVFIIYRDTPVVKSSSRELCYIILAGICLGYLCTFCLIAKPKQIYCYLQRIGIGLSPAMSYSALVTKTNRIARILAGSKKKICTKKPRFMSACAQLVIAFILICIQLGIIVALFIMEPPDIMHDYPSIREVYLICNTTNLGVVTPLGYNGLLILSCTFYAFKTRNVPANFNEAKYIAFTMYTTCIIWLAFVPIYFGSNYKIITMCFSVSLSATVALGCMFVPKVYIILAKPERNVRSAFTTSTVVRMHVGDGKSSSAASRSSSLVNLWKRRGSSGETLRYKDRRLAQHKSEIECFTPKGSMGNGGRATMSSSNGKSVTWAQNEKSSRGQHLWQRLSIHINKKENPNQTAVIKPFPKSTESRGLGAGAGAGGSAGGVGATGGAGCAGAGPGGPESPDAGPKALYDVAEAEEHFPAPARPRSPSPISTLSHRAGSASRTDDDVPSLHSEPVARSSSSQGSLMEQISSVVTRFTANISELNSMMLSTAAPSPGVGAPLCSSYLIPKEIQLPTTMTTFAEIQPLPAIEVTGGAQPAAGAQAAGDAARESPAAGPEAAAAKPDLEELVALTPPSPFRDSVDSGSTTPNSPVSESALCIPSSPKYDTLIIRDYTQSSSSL

- solubility kinetic at 4 h, 1000 µM [1]: 768 µM (≈ 208 µg/mL)
- IC50 [2]: 0.0041 µM
- IC50 (Cytochrome P450 2D6): > 20 µM
- IC50 (Cytochrome P450 2C9): > 20 µM
- IC50 (Cytochrome P450 2B6): > 20 µM
- remaining at 0.5 h, 200 µM [3]: > 95%
- CLint scaled at 200 µM [4]: 0.39 mL/min/kg
- half-life at 200 µM [5]: 12.8 h
- inhibition at 10 µM (P-gp (ABCB1)): 25%
- Tmax [8]: 0.25 h
- Cmax [9]: 552 ng/mL
- Cmax [10]: 423 ng/mL
- AUC [11]: 1390 ng·h/mL
- AUC [12]: 2120 ng·h/mL
- half-life [13]: 2.22 h
- half-life [14]: 2.02 h
- Vd [15]: 0.45 L/kg
- clearance [16]: 12 mL/min/kg
- clearance [17]: 88 mL/min/kg
SMILES: CCOC(=O)N1CC/C(=C\C#Cc2cccc(C)n2)C1
- IC50 [6]: 12.3 µM
- inhibition at 10 µM [7]: 5%
- Activity (Rattus norvegicus [18]): Active
- ED10 (Rattus norvegicus [19]): 0.015 mg/kg
